Measured values as given in ChEMBL document CHEMBL5537160, “Design, Synthesis, Pharmacology, and In Silico Studies of (1S,2S,3S)-2-((S)-Amino(carboxy)methyl)-3-(carboxymethyl)cyclopropane-1-carboxylic Acid (LBG30300): A Picomolar Potency Subtype-Selective mGlu2 Receptor Agonist” (J Med Chem, 2024).
Activity calls are given as the source filed them. The rule behind the calls is not given here.

Columns and labels:
[1] = Cmax in C57BL/6 mouse plasma at 10 mg/kg, iv measured after 0.25 hrs by LC-MS/MS analysis; assay type: ADME, organism-based
Summary of the method: (§1)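 Mice given a single 10 mg/kg IV dose; plasma and brain concentrations sampled at 0.25, 1.0 and 4.0 h, means ± error per timepoint.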

[2] = Cmax in C57BL/6 mouse plasma at 10 mg/kg, iv measured after 1 hr by LC-MS/MS analysis; assay type: ADME, organism-based; summary of the method: as §1
[3] = Cmax in C57BL/6 mouse plasma at 10 mg/kg, iv measured after 4 hrs by LC-MS/MS analysis; assay type: ADME, organism-based; summary of the method: as §1
[4] = Cmax in C57BL/6 mouse brain at 10 mg/kg, iv measured after 0.25 hrs by LC-MS/MS analysis; assay type: ADME, organism-based; summary of the method: as §1
[5] = Cmax in C57BL/6 mouse brain at 10 mg/kg, iv measured after 1 hrs by LC-MS/MS analysis; assay type: ADME, organism-based; summary of the method: as §1
[6] = Cmax in C57BL/6 mouse brain at 10 mg/kg, iv measured after 4 hrs by LC-MS/MS analysis; assay type: ADME, organism-based; summary of the method: as §1
[7] = Half life in C57BL/6 mouse plasma at 10 mg/kg, iv by LC-MS/MS analysis; assay type: ADME, organism-based; summary of the method: as §1
[8] = Unbound brain to plasma concentration ratio in C57BL/6 mouse at 10 mg/kg, iv […] by LC-MS/MS analysis; assay type: ADME, organism-based; conditions: read-out: K(p,uu,brain)
[9] = target: Metabotropic glutamate receptor 1 (Rattus norvegicus) (UniProt P23385); assay: Antagonist activity at rat mGlu1 transfected in HEK293 cells by IP-one HTRF assay; assay type: functional, cell-based
Summary of the method: (§2)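 HEK293 cells transiently electroporated with rat receptor plasmid plus EAAC1 Glu transporter, plated 150 000 cells/well on polyornithine, serum-free Glutamax DMEM ≥2 h before assay. At 24 h, washed in Krebs buffer and stimulated 30 min with compound in 50 mM LiCl. IP1 read by HTRF, at least duplicates, EC50 from 2–5 experiments.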

[10] = target: Metabotropic glutamate receptor 2 (Rattus norvegicus) (UniProt P31421); assay: Antagonist activity at rat mGlu2 transfected in HEK293 cells co-transfected with chimeric Gqi9 incubated for 30 mins by IP-one HTRF assay; assay type: functional, cell-based
[11] = target: Metabotropic glutamate receptor 3 (Rattus norvegicus) (UniProt P31422); assay: Antagonist activity at rat mGlu3 transfected in HEK293 cells co-transfected with chimeric Gqi9 incubated for 30 mins by IP-one HTRF assay; assay type: functional, cell-based
Sequence of Metabotropic glutamate receptor 3 (Rattus norvegicus) (P31422 23-879 limits assumed): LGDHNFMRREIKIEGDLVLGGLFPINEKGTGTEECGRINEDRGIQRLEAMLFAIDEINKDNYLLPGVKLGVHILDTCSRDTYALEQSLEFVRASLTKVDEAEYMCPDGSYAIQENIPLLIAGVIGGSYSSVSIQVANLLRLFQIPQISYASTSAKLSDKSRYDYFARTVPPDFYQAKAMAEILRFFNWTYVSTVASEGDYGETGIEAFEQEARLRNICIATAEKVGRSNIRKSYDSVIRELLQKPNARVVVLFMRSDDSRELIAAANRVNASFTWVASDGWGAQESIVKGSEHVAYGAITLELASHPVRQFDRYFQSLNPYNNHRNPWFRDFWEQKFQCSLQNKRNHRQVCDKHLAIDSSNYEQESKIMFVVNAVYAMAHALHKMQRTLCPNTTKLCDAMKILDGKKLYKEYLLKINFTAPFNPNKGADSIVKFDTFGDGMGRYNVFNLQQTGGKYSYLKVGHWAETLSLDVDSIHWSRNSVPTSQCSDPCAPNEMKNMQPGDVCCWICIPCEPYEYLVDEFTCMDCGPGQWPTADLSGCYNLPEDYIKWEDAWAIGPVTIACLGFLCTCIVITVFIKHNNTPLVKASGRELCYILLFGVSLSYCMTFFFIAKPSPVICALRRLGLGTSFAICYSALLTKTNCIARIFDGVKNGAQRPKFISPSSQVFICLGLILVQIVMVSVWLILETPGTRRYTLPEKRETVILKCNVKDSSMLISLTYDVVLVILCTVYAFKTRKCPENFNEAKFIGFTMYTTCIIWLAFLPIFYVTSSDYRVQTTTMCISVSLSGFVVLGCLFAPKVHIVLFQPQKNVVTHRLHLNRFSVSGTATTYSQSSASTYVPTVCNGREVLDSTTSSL

[12] = target: Metabotropic glutamate receptor 4 (Rattus norvegicus) (UniProt P31423); assay: Antagonist activity at rat mGlu4 transfected in HEK293 cells co-transfected with chimeric Gqi9 incubated for 30 mins by IP-one HTRF assay; assay type: functional, cell-based
Sequence of Metabotropic glutamate receptor 4 (Rattus norvegicus) (P31423 whole entry): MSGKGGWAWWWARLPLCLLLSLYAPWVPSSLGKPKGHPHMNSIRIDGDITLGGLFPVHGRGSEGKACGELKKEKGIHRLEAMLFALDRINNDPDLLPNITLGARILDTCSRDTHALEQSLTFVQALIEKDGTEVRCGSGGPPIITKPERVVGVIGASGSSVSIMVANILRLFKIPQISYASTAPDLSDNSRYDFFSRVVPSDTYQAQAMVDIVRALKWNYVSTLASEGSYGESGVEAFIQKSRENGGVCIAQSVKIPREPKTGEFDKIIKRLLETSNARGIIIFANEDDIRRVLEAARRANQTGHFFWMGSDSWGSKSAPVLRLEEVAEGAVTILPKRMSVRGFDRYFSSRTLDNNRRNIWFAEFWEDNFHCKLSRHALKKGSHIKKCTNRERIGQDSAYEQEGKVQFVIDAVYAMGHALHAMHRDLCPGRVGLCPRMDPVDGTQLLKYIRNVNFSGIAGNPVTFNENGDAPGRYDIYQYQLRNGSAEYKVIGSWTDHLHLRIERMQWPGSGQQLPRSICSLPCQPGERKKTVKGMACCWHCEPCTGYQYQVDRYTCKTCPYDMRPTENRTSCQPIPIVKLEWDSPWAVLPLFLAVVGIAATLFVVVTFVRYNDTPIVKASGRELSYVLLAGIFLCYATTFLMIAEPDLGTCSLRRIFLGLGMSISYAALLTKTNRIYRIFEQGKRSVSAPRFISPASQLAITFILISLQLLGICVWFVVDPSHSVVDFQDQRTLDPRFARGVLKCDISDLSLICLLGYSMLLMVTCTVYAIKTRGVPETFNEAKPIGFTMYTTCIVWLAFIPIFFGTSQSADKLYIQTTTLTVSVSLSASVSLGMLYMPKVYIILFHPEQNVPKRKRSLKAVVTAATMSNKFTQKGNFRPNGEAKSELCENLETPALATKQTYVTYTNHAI
Summary of the method: (§3)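 Rat group II/III receptor co-electroporated into HEK293 with chimeric Gqi9 and EAAC1 transporter, serum-free medium ≥2 h pre-assay. At 24 h post-transfection, Krebs wash, then 30 min compound exposure with 50 mM LiCl. IP1 accumulation quantified by HTRF kit, at least duplicate runs, mean of 2–5 experiments.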

[13] = target: Metabotropic glutamate receptor 5 (Rattus norvegicus) (UniProt P31424); assay: Antagonist activity at rat mGlu5 transfected in HEK293 cells by IP-one HTRF assay; assay type: functional, cell-based; summary of the method: as §2
Sequence of Metabotropic glutamate receptor 5 (Rattus norvegicus) (P31424 21-1203 limits assumed): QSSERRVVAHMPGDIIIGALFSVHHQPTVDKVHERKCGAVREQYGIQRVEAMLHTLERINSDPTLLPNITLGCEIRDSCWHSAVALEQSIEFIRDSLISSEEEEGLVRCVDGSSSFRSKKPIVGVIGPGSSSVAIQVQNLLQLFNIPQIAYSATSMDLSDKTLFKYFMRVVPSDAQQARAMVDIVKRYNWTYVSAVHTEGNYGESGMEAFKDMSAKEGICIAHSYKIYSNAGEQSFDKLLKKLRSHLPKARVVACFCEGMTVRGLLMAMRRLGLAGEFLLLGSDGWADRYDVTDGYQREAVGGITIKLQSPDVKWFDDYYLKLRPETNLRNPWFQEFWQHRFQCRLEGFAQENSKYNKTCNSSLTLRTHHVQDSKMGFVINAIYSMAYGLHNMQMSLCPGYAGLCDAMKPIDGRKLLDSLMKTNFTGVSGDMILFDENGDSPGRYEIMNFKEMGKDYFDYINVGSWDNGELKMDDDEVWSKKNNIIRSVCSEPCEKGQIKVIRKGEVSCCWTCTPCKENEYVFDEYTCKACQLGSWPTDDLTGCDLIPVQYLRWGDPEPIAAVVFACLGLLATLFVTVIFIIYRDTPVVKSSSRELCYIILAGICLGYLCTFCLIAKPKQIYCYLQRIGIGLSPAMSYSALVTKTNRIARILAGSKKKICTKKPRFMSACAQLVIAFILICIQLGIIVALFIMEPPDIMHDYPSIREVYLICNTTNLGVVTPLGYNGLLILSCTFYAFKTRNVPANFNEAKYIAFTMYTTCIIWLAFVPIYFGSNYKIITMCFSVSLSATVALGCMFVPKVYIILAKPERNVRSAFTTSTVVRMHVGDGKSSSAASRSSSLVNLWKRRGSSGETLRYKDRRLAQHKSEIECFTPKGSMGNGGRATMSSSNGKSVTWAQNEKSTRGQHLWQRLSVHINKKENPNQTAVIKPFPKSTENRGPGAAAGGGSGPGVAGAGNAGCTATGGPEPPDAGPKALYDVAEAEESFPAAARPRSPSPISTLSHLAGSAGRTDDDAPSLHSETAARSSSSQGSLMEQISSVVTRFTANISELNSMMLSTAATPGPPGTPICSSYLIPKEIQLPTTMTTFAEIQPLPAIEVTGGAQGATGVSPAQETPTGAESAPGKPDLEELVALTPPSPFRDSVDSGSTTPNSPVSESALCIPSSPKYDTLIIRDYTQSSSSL

[14] = target: Metabotropic glutamate receptor 6 (Rattus norvegicus) (UniProt P35349); assay: Antagonist activity at rat mGlu6 transfected in HEK293 cells co-transfected with chimeric Gqi9 incubated for 30 mins by IP-one HTRF assay; assay type: functional, cell-based; summary of the method: as §3
[15] = target: Metabotropic glutamate receptor 7 (Rattus norvegicus) (UniProt P35400); assay: Antagonist activity at rat mGlu7 transfected in HEK293 cells co-transfected with chimeric Gqi9 incubated for 30 mins by IP-one HTRF assay; assay type: functional, cell-based; summary of the method: as §3
Sequence of Metabotropic glutamate receptor 7 (Rattus norvegicus) (P35400 whole entry): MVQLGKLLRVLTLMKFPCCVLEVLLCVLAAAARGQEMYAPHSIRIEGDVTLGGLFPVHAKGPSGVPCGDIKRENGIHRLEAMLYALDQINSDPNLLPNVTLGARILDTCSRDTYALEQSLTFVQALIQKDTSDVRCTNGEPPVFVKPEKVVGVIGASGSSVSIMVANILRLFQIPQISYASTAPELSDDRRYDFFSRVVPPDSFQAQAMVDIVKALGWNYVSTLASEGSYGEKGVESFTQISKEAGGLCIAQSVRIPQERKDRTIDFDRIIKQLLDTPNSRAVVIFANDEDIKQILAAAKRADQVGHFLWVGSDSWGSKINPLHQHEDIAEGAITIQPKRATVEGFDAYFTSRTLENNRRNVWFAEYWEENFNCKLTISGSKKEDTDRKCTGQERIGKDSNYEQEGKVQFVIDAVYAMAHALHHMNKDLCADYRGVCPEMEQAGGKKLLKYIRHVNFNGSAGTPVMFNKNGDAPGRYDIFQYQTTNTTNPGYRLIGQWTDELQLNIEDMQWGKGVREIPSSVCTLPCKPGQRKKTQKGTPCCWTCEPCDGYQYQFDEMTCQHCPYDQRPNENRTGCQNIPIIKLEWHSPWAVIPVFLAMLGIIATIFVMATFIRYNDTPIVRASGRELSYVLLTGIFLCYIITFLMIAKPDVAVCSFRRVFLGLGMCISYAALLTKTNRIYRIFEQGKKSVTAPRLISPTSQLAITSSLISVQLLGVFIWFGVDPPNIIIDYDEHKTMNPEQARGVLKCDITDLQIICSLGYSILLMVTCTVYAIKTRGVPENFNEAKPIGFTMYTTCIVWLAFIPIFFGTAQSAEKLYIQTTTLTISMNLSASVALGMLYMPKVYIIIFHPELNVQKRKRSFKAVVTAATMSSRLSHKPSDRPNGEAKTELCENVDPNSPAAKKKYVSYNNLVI

[16] = target: Metabotropic glutamate receptor 8 (Rattus norvegicus) (UniProt P70579); assay: Antagonist activity at rat mGlu8 transfected in HEK293 cells co-transfected with chimeric Gqi9 incubated for 30 mins by IP-one HTRF assay; assay type: functional, cell-based; summary of the method: as §3
[17] = target: Metabotropic glutamate receptor 1 (Rattus norvegicus, UniProt P23385); assay: Agonist activity at rat mGlu1 transfected in HEK293 cells by IP-one HTRF assay; assay type: functional, cell-based; summary of the method: as §2
[18] = target: Metabotropic glutamate receptor 5 (Rattus norvegicus, UniProt P31424); assay: Agonist activity at rat mGlu5 transfected in HEK293 cells by IP-one HTRF assay; assay type: functional, cell-based
Summary of the method: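 HEK293 cells transiently electroporated with rat receptor plasmid plus the high-affinity Glu transporter EAAC1. Cells were grown in DMEM with 10% FBS and seeded on polyornithine-coated wells at 150 000 cells/well. Medium was switched to serum-free Glutamax DMEM ≥2 h before assay. At 24 h cells were washed in Krebs buffer and stimulated 30 min with agonist plus 50 mM LiCl. IP1 read by IP-One HTRF; ≥ duplicates.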

[19] = target: T1, Metabotropic glutamate receptor 2 (Rattus norvegicus, UniProt P31421); assay: Agonist activity at rat mGlu2 transfected in HEK293 cells co-transfected with chimeric Gqi9 incubated for 30 mins by IP-one HTRF assay; assay type: functional, cell-based; summary of the method: as §3
T1 sequence (P31421 whole entry): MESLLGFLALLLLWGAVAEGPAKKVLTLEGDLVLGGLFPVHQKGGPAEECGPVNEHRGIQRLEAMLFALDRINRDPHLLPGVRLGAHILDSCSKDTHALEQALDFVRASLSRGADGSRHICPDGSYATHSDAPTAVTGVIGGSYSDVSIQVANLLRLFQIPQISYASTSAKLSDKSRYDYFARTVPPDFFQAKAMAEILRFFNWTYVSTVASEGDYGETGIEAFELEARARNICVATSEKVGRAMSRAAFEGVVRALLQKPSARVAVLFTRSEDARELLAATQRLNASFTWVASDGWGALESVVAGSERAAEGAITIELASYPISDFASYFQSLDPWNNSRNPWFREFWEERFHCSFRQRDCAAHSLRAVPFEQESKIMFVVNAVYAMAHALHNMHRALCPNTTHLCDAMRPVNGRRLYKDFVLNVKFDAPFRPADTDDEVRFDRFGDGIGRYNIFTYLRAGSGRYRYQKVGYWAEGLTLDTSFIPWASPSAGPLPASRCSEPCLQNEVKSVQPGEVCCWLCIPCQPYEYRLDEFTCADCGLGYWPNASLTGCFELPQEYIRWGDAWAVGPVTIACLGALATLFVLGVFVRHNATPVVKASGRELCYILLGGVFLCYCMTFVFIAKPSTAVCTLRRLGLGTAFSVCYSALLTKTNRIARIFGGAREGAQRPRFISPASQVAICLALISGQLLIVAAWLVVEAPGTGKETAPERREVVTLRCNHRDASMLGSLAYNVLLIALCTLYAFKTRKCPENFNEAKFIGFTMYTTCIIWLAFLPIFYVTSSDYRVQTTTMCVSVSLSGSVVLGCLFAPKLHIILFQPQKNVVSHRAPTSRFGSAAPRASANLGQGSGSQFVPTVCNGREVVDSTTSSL

[20] = target: T2, Metabotropic glutamate receptor 3 (Rattus norvegicus, UniProt P31422); assay: Agonist activity at rat mGlu3 transfected in HEK293 cells co-transfected with chimeric Gqi9 incubated for 30 mins by IP-one HTRF assay; assay type: functional, cell-based
[21] = target: Metabotropic glutamate receptor 4 (Rattus norvegicus, UniProt P31423); assay: Agonist activity at rat mGlu4 transfected in HEK293 cells co-transfected with chimeric Gqi9 incubated for 30 mins by IP-one HTRF assay; assay type: functional, cell-based; summary of the method: as §3
Sequence of Metabotropic glutamate receptor 4 (P31423 whole entry): as the sequence (P31423 whole entry) above

[22] = target: Metabotropic glutamate receptor 6 (Rattus norvegicus, UniProt P35349); assay: Agonist activity at rat mGlu6 transfected in HEK293 cells co-transfected with chimeric Gqi9 incubated for 30 mins by IP-one HTRF assay; assay type: functional, cell-based; summary of the method: as §3
[23] = target: Metabotropic glutamate receptor 7 (Rattus norvegicus, UniProt P35400); assay: Agonist activity at rat mGlu7 transfected in HEK293 cells co-transfected with chimeric Gqi9 incubated for 30 mins by IP-one HTRF assay; assay type: functional, cell-based; summary of the method: as §3
Sequence of Metabotropic glutamate receptor 7 (P35400 whole entry): as the sequence (P35400 whole entry) above

[24] = target: Metabotropic glutamate receptor 8 (Rattus norvegicus, UniProt P70579); assay: Agonist activity at rat mGlu8 transfected in HEK293 cells co-transfected with chimeric Gqi9 incubated for 30 mins by IP-one HTRF assay; assay type: functional, cell-based; summary of the method: as §3
Rattus norvegicus [25] = organism: Rattus norvegicus; assay: Selectivity ratio of EC50 for rat mGlu3 to EC50 for rat Glu2
[26] = target: T1, Metabotropic glutamate receptor 2; assay: Agonist activity at SNAP tagged rat mGlu2 transfected HEK293 cells by TR-FRET assay; assay type: functional, cell-based
[27] = target: T1, Metabotropic glutamate receptor 2; assay: Agonist activity at SNAP tagged rat mGlu2 transfected HEK293 cells preincubated with antagonist LY-341495 followed by compound addition by TR-FRET assay; assay type: functional, cell-based
[28] = target: T2, Metabotropic glutamate receptor 3; assay: Agonist activity at SNAP tagged rat mGlu3 transfected HEK293 cells preincubated with antagonist LY-341495 followed by compound addition by TR-FRET assay; assay type: functional, cell-based
Rattus norvegicus [29] = organism: Rattus norvegicus; assay: Selectivity ratio of EC50 for SNAP tagged rat mGlu3 to EC50 for SNAP tagged rat mGlu2
Summary of the method: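 Ratio of EC50 at SNAP-tagged rat mGlu3 to mGlu2, both measured by TR-FRET conformational assay in HEK293 after LY341495 preincubation and washing; Lumi4-Tb/Green labeling, 337 nm excitation, 620/520 nm emission.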

[30] = target: T1, Metabotropic glutamate receptor 2; assay: Agonist activity at rat mGlu2; assay type: functional
[31] = target: T2, Metabotropic glutamate receptor 3; assay: Agonist activity at rat mGlu3; assay type: functional

Row | Compound | Activity [9] | Activity [10] | Activity [11] | Activity [12] | Activity [13] | Activity [14] | Activity [15] | Activity [16] | EC50 [17] | EC50 ([18]; read-out: EC50) | EC50 [20] | EC50 ([21]; read-out: EC50) | EC50 ([22]; read-out: EC50) | EC50 [23] | EC50 ([24]; read-out: EC50) | EC50 ([26]; read-out: EC50) | EC50 [28] | also measured
1 | Cl.N[C@H](C(=O)O)[C@H]1[C@H](CC(=O)O)[C@@H]1C(=O)O | inactive | inactive | inactive | inactive | inactive | inactive | inactive | inactive | > 30 µM | > 30000 nM | 373 nM | 110 nM | 280 nM | > 30 µM | 97 nM | 13 nM | 11.5 µM | Cmax [1]: 5360 ng/mL; Cmax [2]: 583 ng/mL; Cmax [3]: 50 ng/mL; Cmax [4]: 86 ng/g; Cmax [5]: 75 ng/g; Cmax [6]: 68 ng/g; half-life [7]: 30 min; Kp uu [8]: 0.02; EC50 ([19]; read-out: EC50): 1 nM; EC50 ([19]; read-out: pEC50 (converted)): 0.575 nM; EC50 ([21]; read-out: pEC50 (converted)): 35.5 nM; EC50 ([22]; read-out: pEC50 (converted)): 245 nM; EC50 ([24]; read-out: pEC50 (converted)): 35.5 nM; Ratio EC50 (Rattus norvegicus [25]): 620; EC50 ([26]; read-out: pEC50 (converted)): 22.4 nM; EC50 [27]: 22 nM; Ratio EC50 (Rattus norvegicus [29]): 513
2 | C[C@@]1(C(=O)O)C[C@H]1[C@H](N)C(=O)O | inactive | inactive | inactive | inactive | inactive | inactive | inactive | inactive | 5.5 µM | 12000 nM | 1880 nM | > 30000 nM | 2500 nM | > 30 µM | > 30000 nM |  |  | 
3 | N[C@@H](Cn1oc(=O)[nH]c1=O)C(=O)O [QUISQUALATE] | inactive | inactive | inactive | inactive | inactive | inactive | inactive | inactive |  | 27 nM |  |  |  |  |  |  |  | EC50 ([18]; read-out: pEC50 (converted)): 40.7 nM
4 | N[C@H](C(=O)O)[C@H]1[C@@H](CO)[C@@H]1C(=O)O |  |  |  |  |  |  |  |  |  |  |  |  |  |  |  |  |  | EC50 [30]: 4 nM; EC50 [31]: 7 nM
5 | COc1cccc(C(=O)N[C@H]2C[C@@](N)(C(=O)O)[C@@H]3[C@@H](C(=O)O)[C@@H]32)c1 |  |  |  |  |  |  |  |  |  |  |  |  |  |  |  | 2820 nM | 0.032 µM | 
